Measurements collected from several papers.
Each line is one published result; the experiments were not run side by side.
Target: Serine/threonine-protein kinase WNK1 (WNK1, Homo sapiens, UniProt Q9H4A3)

| SMILES | read-out | mode | technique | tested at | quantity | result |
| --- | --- | --- | --- | --- | --- | --- |
| C[C@@H]1CN(c2cc(-c3n[nH]c4ccc(OC5(C)CC5)cc34)ncn2)C[C@H](C)O1 | cell-free assay | – | competition with immobilised ligand | 0.1 µM | remaining binding | 89% |
| CC(C)(C)c1nc2c(s1)c1nc(N)ncc1c1ccc(NS(=O)(=O)c3c(F)cccc3F)c(F)c12 | enzyme activity | inhibitor | radiometric | 1 µM | remaining activity | 103% |
| COc1cc(Nc2cnc(C#N)c(O[C@H](C)CN(C)C)n2)ncc1-c1cnn(C)c1 | enzyme activity | inhibitor | radiometric | 10 µM | remaining activity | 75% |
| CN(c1ccnc(CNc2nc(Nc3ccc4c(c3)CC(=O)N4)ncc2C(F)(F)F)n1)S(C)(=O)=O | cell-free assay | – | competition with immobilised ligand | 1 µM | remaining binding | 87% |
| N[C@@H]1CCN(c2nccc(-c3cnn4ncccc34)n2)C1 | binding | – | – | 1 µM | remaining binding | 100% |
| Nc1ncnc2occ(-c3ccc(NC(=O)Nc4cc(C(F)(F)F)ccc4F)cc3)c12 | cell-free assay | inhibitor | – | 20 µM | remaining signal | 87% |
| FC(F)(F)Oc1cccc(-c2cnc3ccc(-c4ccncc4)nn23)c1 | enzyme activity | inhibitor | radiometric | 1 µM | activity vs control | 105% |
| C[C@@H]1CCN(c2nccc(-c3cnn4ncccc34)n2)C1 | binding | – | – | 1 µM | remaining binding | 92% |
| O=C(Nc1cnn(-c2csc(C(=O)NC3COC3)c2)c1)Nc1c(F)cccc1Cl | enzyme activity | inhibitor | – | 5 µM | remaining activity | 93.3% |
| CC(C)(O)[C@H]1CC[C@H](Nc2ccc3ncc(-c4cccc(C(F)(F)F)c4)n3n2)CC1 | enzyme activity | inhibitor | – | 1 µM | remaining activity | 92.6% |
| CN([C@@H]1CCc2c(CC(=O)O)c3cc(S(C)(=O)=O)ccc3n2C1)S(=O)(=O)c1ccc(F)cc1 | cell-free assay | – | competition with immobilised ligand | 1 µM | remaining binding | 95% |
| Cn1cncc1C1=CN(c2ncnc3[nH]cnc23)CCS1 | enzyme activity | inhibitor | radiometric | 50 nM | inhibition | 14.1% |
| Cn1cc(Cl)c2c(Oc3c(F)cc(Nc4cc(Cl)nc(N)n4)cc3F)ccnc21 | cell-free assay | – | competition with immobilised ligand | 0.1 µM | remaining binding | 98% |
| CS(=O)(=O)Nc1cccc(-c2csc(NC(=O)CSc3nc4nccnc4c(=O)n3CCc3ccccc3)n2)c1 | enzyme activity | inhibitor | – | 10 µM | inhibition | -3% |
| CN1CC(Oc2cnc(C#N)cc2-c2ccn3nc(NC(=O)C4CC4)cc3c2)C1 | enzyme activity | inhibitor | – | 1 µM | inhibition | 17% |
| CCCCN(CCCC)C(=O)CN1C[C@@H](c2cc(OC)c3c(c2)OCO3)[C@H](C(=O)O)[C@H]1CC(C)(C)CCC | cell-free assay | – | competition with immobilised ligand | 1 µM | remaining binding | 96.8% |
